Reference: PMC5033715 (International journal of toxicology, 2016)
“And” between values parts separate entries of the source, which are not always exact repeats. Equal entries are not always repeated. “Also recorded” adds a separate entry of the source. Where two headings read alike, the source gives them in different places. Marks after values point to notes of the source that are not given here.

How the values were obtained:
[1] = tested on: LANCL2; settings: cited from earlier work
[2] = tested on: mouse models of colitis; settings: cited from earlier work
[3] = tested on: adult Sprague Dawley male rats; test: Repeated dose study; type: in vivo, rat; settings: 80 mg/kg/day for 14 days; days 4, 8, 14, 21
[4] = tested on: adult Sprague Dawley male rats; test: Single dose study; type: in vivo, rat; settings: single oral 500 mg/kg; 2, 4, 8 or 14 days post-dosing
How it was run: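 Satellite rats given vehicle or a single 500 mg/kg oral dose were euthanized (pentobarbital 200 mg/kg ip) at 2, 4, 8 and 14 days. Brain, kidney, liver, adrenal, testes, stomach, intestines, duodenum, pancreas, heart, lungs, spleen, thymus and rib were sectioned at 5 μm and H&E stained, n=3. A board-certified veterinary pathologist examined them unblinded by light microscopy.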

[5] = tested on: adult Sprague Dawley male rats; test: Single dose study; type: in vivo, rat
How it was run: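 Rats were fasted 12 h, then given one oral gavage of vehicle or 500 mg/kg as a 100 mg/mL suspension; n=10. The functional observational battery was scored at baseline (day −3 or −4), 4 h, and days 1, 7 and 14. Quantal and categorical endpoints were compared by Fisher's exact test. Continuous endpoints (body weight, grip strength and others) were analysed by mixed model with rat as random effect, giving least-squares means per time point.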

[6] = tested on: adult Sprague Dawley male rats; test: Repeated dose study; type: in vivo, rat; settings: 80 mg/kg/day over 14 days
[7] = tested on: adult Sprague Dawley male rats; test: Single dose study; type: in vivo, rat; settings: for tBILI, mean plasma: control 0.10; for ALT, mean plasma: control 39; for AST, mean plasma: control 69; for ALP, mean plasma: control 300
How it was run: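 After a 12 h fast, rats received vehicle or one 500 mg/kg oral gavage. Separate satellite rats (3 treated, 4 control per time point) were euthanized with intraperitoneal pentobarbital 200 mg/kg at 2, 4, 8 and 14 days. Blood was run through a haematology and chemistry panel including ALT, AST, bilirubin, glucose, BUN, creatinine, electrolytes, cholesterol and proteins; group means are reported.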

[8] = Blood concentrations after single high dose; type: in vivo, rat
[9] = tested on: adult Sprague Dawley male rats; test: Repeated dose study; type: in vivo, rat; settings: for O_REAR (rears during observation period), least squares means (95% confidence interval): 80 mg/kg/day
How it was run: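 Male Sprague-Dawley rats (200–250 g) were housed 2 per cage on a reverse light cycle and fasted 12 h before dosing. They received vehicle or 80 mg/kg (20 mg/mL suspension) by oral gavage daily for 14 days, then 7 drug-free days; n=10, 8 at day 21. FOB ran at baseline (day −3/−4) and days 3, 7, 14 and 21. It covered quantal/categorical endpoints (Mantel-Haenszel chi-square, 2 blocks) and continuous endpoints (weight, temperature, rotarod, grip, foot splay) as mixed-model least-squares means.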

[10] = Pharmacokinetic experiment, single 80 mg/kg oral dose, plasma LC-MS/MS; type: in vivo, rat; settings: for Geometric mean of plasma concentration (95% lower and upper confidence limits) / Plasma concentration, Median (minimum; maximum): n=3
How it was run: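 Adult male Sprague-Dawley rats with indwelling jugular catheters, caged singly and acclimated 5 days, were fasted 12 h and given 80 mg/kg by oral gavage. Catheter blood was drawn at 0.5–48 hr, at least 3 rats per time point. EDTA plasma was acetonitrile-extracted with reserpine internal standard and assayed by LC-MS/MS (C18, duplicates; LLOQ 0.2 ng/ml). Median concentrations gave kel, Vd, Cl and T½. Cmax and Tmax were read from the curve, and ka from a one-compartment fit.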

[11] = Solubility for intravenous administration; type: physicochemical; settings: at concentrations required for IV administration of the test dose
[12] = Day 2 after single oral 500 mg/kg
[13] = Day 4 after single oral 500 mg/kg
[14] = Day 8 after single oral 500 mg/kg
[15] = Day 14 after single oral 500 mg/kg

CC1=CC(=O)CC(C)(C)[C@@]1(O)/C=C/C(C)=C\C(=O)O [Abscisic acid]
LANCL2 binding ([1]; leads to elevation of intracellular cAMP, activation of PKA): binds to LANCL2

O=C(c1cccc(-c2nc3ccccc3[nH]2)n1)N1CCN(C(=O)c2cccc(-c3nc4ccccc4[nH]3)n2)CC1 [BT-11, piperazine-1,4-diylbis((6-(1H-benzo[d]imidazo-2-y)pyridin-2-yl)methanone)]
inflammatory F4/80+ CD11b+ macrophages and effector Th1 cells in the gut mucosa ([2]; 3 mouse models of colitis): decreased numbers
lowest dose with therapeutic efficacy ([2]; 3 validated mouse models of colitis): 8 mg/kg/day
Th1 cells and Th17 cells in the spleen and MLN ([2]; mouse colitis): decreased the levels
colonic expression of IL-10 and LANCL2 ([2]; oral, dose-dependent): up-regulated
colonic expression of TNFα ([2]; oral, dose-dependent): down-regulated
reduction in gut inflammation ([2]; oral, mice, 3 mouse models of colitis/IBD): 90%
lowest (minimal) efficacious dose ([2]; oral, mice): 8 mg/kg
reduction of colonic lesions ([2]; oral, mice, doses 80 mg/kg and as low as 8 mg/kg): 4 X
clinical pathological examination of blood samples, control vs test [3]: did not reveal any clinical or statistical differences
histopathologic comparison, vehicle control vs BT-11-exposed [4]: No significant differences
weight difference vs control ([5]; 14 days after single 500 mg/kg bolus dose): < 4%
hind grip strength, least squares mean ([5]; day 1 after single oral 500 mg/kg, control 0.46, p=0.0272): 0.40
weight, least squares mean ([5]; day 14 after single oral 500 mg/kg, control 264.46, p=0.0006): 254.71
FOB quantal endpoints, treated vs control ([5]; single oral 500 mg/kg): no differences
behavioral evidence of detrimental effects ([5]; single oral 500 mg/kg, 2 weeks observation): No obvious behavioral evidence of detrimental effects
FOB categorical endpoints, treated vs control ([5]; single oral 500 mg/kg, time points beyond baseline): did not differ
tolerability ([5]; single oral bolus of 500 mg/kg): well-tolerated
histopathologic evidence of toxic injury [6]: no histopathologic evidence of toxic injury
tBILI, mean plasma [7, 12]: 0.20^a mg/dL
ALT, mean plasma [7, 12]: 126^a IU/L
AST, mean plasma [7, 12]: 269^a IU/L
ALP, mean plasma [7, 12]: 376^a IU/L
tBILI, mean plasma [7, 13]: 0.23^a mg/dL
ALT, mean plasma [7, 13]: 52^a IU/L
AST, mean plasma [7, 13]: 106^a IU/L
ALP, mean plasma [7, 13]: 294^a IU/L
tBILI, mean plasma [7, 14]: 0.13 ^a mg/dL
ALT, mean plasma [7, 14]: 53^a IU/L
AST, mean plasma [7, 14]: 80^a IU/L
ALP, mean plasma [7, 14]: 288 ^a IU/L
tBILI, mean plasma [7, 15]: 0.10^a mg/dL
ALT, mean plasma [7, 15]: 41^a IU/L
AST, mean plasma [7, 15]: 67^a IU/L
ALP, mean plasma [7, 15]: 265^a IU/L
LANCL2 binding [1]: binds LANCL2
blood concentration, individual samples ([8]; 2 hr after 500 mg/kg oral): 0.032 µg/mL and 0.0031 µg/mL and 0.013 µg/mL
blood concentration, individual samples ([8]; 4 hr after 500 mg/kg oral): 0.017 µg/mL and 0.015 µg/mL and 0.0067 µg/mL
blood concentration, individual samples ([8]; 22 hr after 500 mg/kg oral): 0.003 µg/mL and 0.0096 µg/mL and 0.0033 µg/mL
FOB quantal endpoints, treated vs control ([9]; 80 mg/kg/day oral for 14 days): No quantal differences
behavioral evidence of detrimental effects ([9]; 80 mg/kg/day oral, 2 weeks of treatment and 1 week post-dosing): No behavioral evidence of detrimental effects
weight and hind grip, treated vs control ([9]; 14 daily oral doses of 80 mg/kg, to day 21): no significant differences
O_REAR (rears during observation period), least squares means (95% confidence interval) ([9]; Study day 3, control 29.17, P=0.4916): 27.23 (13.90-40.57)
O_REAR (rears during observation period), least squares means (95% confidence interval) ([9]; Study day 7, control 27.97, P=0.1985): 24.33 (11.00-37.67)
O_REAR (rears during observation period), least squares means (95% confidence interval) ([9]; Study day 14, control 30.27, P=0.0273): 23.93 (10.60-37.27)
tolerability ([9]; oral, 14 days at 80 mg/kg (cumulative dose 1,120 mg/kg)): well-tolerated
time to steady state (97% level) after repeated dosing ([10]; 5 × T ½, assuming single-compartment, dose-independent pharmacokinetics): approximately 15 hr
Geometric mean of plasma concentration (95% lower and upper confidence limits) ([10]; 0.5 hr after 80 mg/kg oral): 14.60 (2.94; 72.53) ng/ml
Plasma concentration, Median (minimum; maximum) ([10]; 0.5 hr after 80 mg/kg oral): 12.18 (8.55; 29.89) ng/ml
Geometric mean of plasma concentration (95% lower and upper confidence limits) ([10]; 1 hr after 80 mg/kg oral): 23.99 (4.66; 123.40) ng/ml
Plasma concentration, Median (minimum; maximum) ([10]; 1 hr after 80 mg/kg oral): 20.95 (13.42; 49.11) ng/ml
Geometric mean of plasma concentration (95% lower and upper confidence limits) ([10]; 2 hr after 80 mg/kg oral): 19.65 (4.28; 90.23) ng/ml
Plasma concentration, Median (minimum; maximum) ([10]; 2 hr after 80 mg/kg oral): 16.88 (11.65; 38.62) ng/ml
Geometric mean of plasma concentration (95% lower and upper confidence limits) ([10]; 4 hr after 80 mg/kg oral): 8.24 (1.89; 35.94) ng/ml
Plasma concentration, Median (minimum; maximum) ([10]; 4 hr after 80 mg/kg oral): 11.07 (4.16; 12.14) ng/ml
Geometric mean of plasma concentration (95% lower and upper confidence limits) ([10]; 8 hr after 80 mg/kg oral): 5.24 (2.16; 12.73) ng/ml
Plasma concentration, Median (minimum; maximum) ([10]; 8 hr after 80 mg/kg oral): 4.33 (4.20; 7.91) ng/ml
Geometric mean of plasma concentration (95% lower and upper confidence limits) ([10]; 12 hr after 80 mg/kg oral): 1.84 (1.39; 2.45) ng/ml
Plasma concentration, Median (minimum; maximum) ([10]; 12 hr after 80 mg/kg oral): 1.83 (1.65; 2.07) ng/ml
Geometric mean of plasma concentration (95% lower and upper confidence limits) ([10]; 16 hr after 80 mg/kg oral): 2.31 (0.12; 44.19) ng/ml
Plasma concentration, Median (minimum; maximum) ([10]; 16 hr after 80 mg/kg oral): 1.40 (0.99; 8.98) ng/ml
Geometric mean of plasma concentration (95% lower and upper confidence limits) ([10]; 20 hr after 80 mg/kg oral): 1.06 (0.29; 3.90) ng/ml
Plasma concentration, Median (minimum; maximum) ([10]; 20 hr after 80 mg/kg oral): 1.39 (0.58; 1.49) ng/ml
Geometric mean of plasma concentration (95% lower and upper confidence limits) ([10]; 24 hr after 80 mg/kg oral): 0.95 (0.04; 21.25) ng/ml
Plasma concentration, Median (minimum; maximum) ([10]; 24 hr after 80 mg/kg oral): 1.01 (0.26; 3.22) ng/ml
Geometric mean of plasma concentration (95% lower and upper confidence limits) ([10]; 48 hr after 80 mg/kg oral): 1.57 (0.47; 5.31) ng/ml
Plasma concentration, Median (minimum; maximum) ([10]; 48 hr after 80 mg/kg oral): 1.90 (0.90; 2.27) ng/ml
Cmax (maximal concentration) ([10]; single 80 mg/kg oral, estimated from graph of median plasma concentrations): 0.021 µg/mL
Half-life (T ½) ([10]; single 80 mg/kg oral, median values 0.5-8 hr, 80 mg/kg): 3 h
solubility [11]: too insoluble to administer by the intravenous route; also recorded: relatively insoluble; also recorded: insufficiently soluble to be given IV

O=C(Nc1cccc(-c2nc3ccccc3[nH]2)c1)c1ccc(C(=O)Nc2cccc(-c3nc4ccccc4[nH]3)c2)cc1 [CID247228, N^1,N^4-bis(3-(1H-benzo[d]imidazo-2-yl)phenyl)terephthalamide, reference compound]
anti-inflammatory activity in mice with colitis ([2]; oral): potent oral anti-inflammatory therapeutic
LANCL2 binding [1]: ligand of LANCL2
